As usually defined, the IC50 is the concentration that inhibits the measured activity by half.

In assay [1] the test system is MES-SA. Put plainly: Ability to inhibit growth of doxorubicin-resistant (MES-SA/DOX) uterine sarcoma cell line was determined in an in vitro MTT assay. It counts as functional, cell-based. The following applies: Homo sapiens. The method in brief: (§1)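 Uterine sarcoma cells in Waymouth's/McCoy's 5A with 15% FCS and insulin. MES-SA seeded at 4 × 10^3, MES-SA/DOX at 6 × 10^3 per well, attached 16–24 h, then given drug-containing medium (final DMSO 0.5%) for 72 h. MTT added for 3 h at 37 °C, formazan dissolved in DMSO, OD read at 570 nm. IC50 versus untreated controls.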
(In general: Tetrazolium dyes change colour on reduction, which living cells bring about.)

The next assay has as its system KBM-3/DOX cell line. Put plainly: Ability to inhibit growth of human myelogenous leukemic cell line KBM-3 variant namely KBM-3/DOX, was determined in an in vitro clonogenic assay.
The next assay concerns P388. Put plainly: Ability to inhibit growth of P388 leukemic cell line was determined in an in vitro MTT assay. Type of assay: functional, cell-based. The note with it: Mus musculus. The method, boiled down:
(§2)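 Murine leukemia cells in RPMI 1640 with 10% heat-inactivated FCS, 2-mercaptoethanol; exponentially growing at 10^6 cells/mL, exposed to varying drug concentrations (DMSO stock, final 0.5% DMSO; controls same) for 1 h at 37 °C, washed twice with ice-cold PBS, resuspended at 2 × 10^5/mL in drug-free medium, cultured 72 h. IC50 = concentration giving 50% growth inhibition versus untreated controls.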

The test system of the next assay is L1210. Put plainly: Ability to inhibit growth of L1210 leukemic cell lines was determined in an in vitro MTT assay. Type of assay: functional, cell-based. The note with it: Mus musculus. The method, boiled down:
as §2

Another assay relates to KBM-3 cell line. Put plainly: Ability to inhibit growth of human myelogenous leukemic cell line KBM-3 was determined in an in vitro clonogenic assay.
Assay [2] has as its system MES-SA. Put plainly: Ability to inhibit growth of doxorubicin-sensitive (MES-SA) uterine sarcoma cell line was determined in an in vitro MTT assay. It counts as functional, cell-based. The following applies: Homo sapiens. The method in brief: as §1

Consider `COc1cccc2c1C(=O)c1c(O)c3c(c(O)c1C2=O)C[C@](O)(C(=O)CO)C[C@@H]3OC1CC(NC(=O)N(CCCl)N=O)C(O)C(C)O1` (stereo partly specified), for which the IC50 with MES-SA [1] is 7.7 µM; with KBM-3/DOX cell line, 0.25 µM; in the assay with P388, 2.9 µM; in the assay on L1210, 2.9 µM; with KBM-3 cell line, 0.21 µM; in the assay on MES-SA [2] it was 0.8 µM.
For `COc1cccc2c1C(=O)c1c(O)c3c(c(O)c1C2=O)C[C@](O)(C(=O)CO)C[C@@H]3OC1CC(NC(=O)CCl)C(O)C(C)O1` (stereo partly specified), the IC50 with MES-SA [1] was found to be 2.7 µM; in the assay on P388 it was 2.9 µM; with L1210 it was 2.1 µM; in the assay with MES-SA [2], 0.4 µM.
The matching figures for `COc1cccc2c1C(=O)c1c(O)c3c(c(O)c1C2=O)C[C@](O)(C(=O)CO)C[C@@H]3OC1CC(NC(=O)c2ccc(S(=O)(=O)F)cc2)C(O)C(C)O1` (stereo partly specified): 6.9 µM, 7.7 µM, 6.9 µM and 3.8 µM.
For the compound `COc1cccc2c1C(=O)c1c(O)c3c(c(O)c1C2=O)C[C@@](O)(C(=O)CO)C[C@@H]3O[C@H]1C[C@H](N)[C@H](O)[C@H](C)O1` [DOXORUBICIN], the IC50 stood at 4.2 µM in the assay on MES-SA [1]; 0.49 µM in the assay on KBM-3/DOX cell line; 1.22 µM with P388; 0.2 µM in the assay on L1210; 0.026 µM with KBM-3 cell line; 0.04 µM in the assay on MES-SA [2].
On to `COc1cccc2c1C(=O)c1c(O)c3c(c(O)c1C2=O)C[C@](O)(C(=O)CO)C[C@@H]3OC1CC(NC(=O)CBr)C(O)C(C)O1` (stereo partly specified), for which the IC50 with MES-SA [1] amounted to 0.8 µM; with KBM-3/DOX cell line, 0.16 µM; in the assay on P388 it was 1.5 µM; in the assay on L1210 it was 2.1 µM; in the assay on KBM-3 cell line it was 0.14 µM; with MES-SA [2] it was 0.2 µM.

(Values after ChEMBL document CHEMBL1125235, “Doxorubicin analogues incorporating chemically reactive substituents” (J Med Chem, 1991).)
